High-throughput results from PubChem BioAssay.
Shown is part of a subset that was picked to be rich in hits.
ALR inh = inhibitors of human sulfhydryl oxidase ALR. P55789. purified ALR, DTT oxidation, H2O2 HRP-luminol luminescence. inhibition, % (concentration not given with the values). 3.8% of 290,000 active;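 active means mean replicate inhibition above about 79%, with every replicate also reaching it, limit read from the data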
Target sequence (P55789 whole entry, looked up): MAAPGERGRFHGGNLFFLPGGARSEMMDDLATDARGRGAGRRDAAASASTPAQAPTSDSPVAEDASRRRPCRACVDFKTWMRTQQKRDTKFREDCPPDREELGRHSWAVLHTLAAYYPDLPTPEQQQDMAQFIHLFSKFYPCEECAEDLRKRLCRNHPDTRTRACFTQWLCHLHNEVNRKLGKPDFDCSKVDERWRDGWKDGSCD
N-glyco inh = blocks N-linked glycosylation in D54 reporter cells; AID 588692; 0.23% of 360,000 active; reporter increase, % at 12.5 µM; D54 ERlucT glycosylation luciferase reporter, 24 h; percent of 100 nM tunicamycin response;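 active means mean luciferase reporter signal, scaled so untreated is 0 and the glycosylation-blocking control 100, at or above a set limit in every replicate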;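 further: luciferase carries N-glycosylation sites so blocking glycosylation raises the light; 0% = median of neutral control wells and 100% = median of 100 nM tunicamycin wells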
T cell HTS = modulates CD8 T cell binding to vesicles | 0.068% of 330,000 active | response (vesicle binding), % at 7 µM | 2C CD8+ T cell-vesicle binding, flow cytometry; active compounds read low | AID 2052;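 active means response, share of CD8 T cells binding vesicles, and their 90th percentile fluorescence all below set limits, cut at about 80% in these data, passing the limit was not always enough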;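 further: values below 100% mean blocked vesicle binding to the CD8+ T cells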
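System: murine 2C transgenic CD8+ T lymphocytes; also added: QL9-loaded Drosophila micro-vesicles; times: binding 1.5 h at 37 °C; measured by: flow cytometry, PE anti-B7-1 (FL2) versus Alexa647 anti-CD8 (FL8), PFA-fixed; control set: Peptide-free naked vesicles (low) and QL9 vesicles with 0.7% DMSO vehicle (high)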
* marks the source's active call; other numbers are inactive results; i = inactive; . = no result shown.

SMILES	ALR inh	N-glyco inh	T cell HTS
Cc1ccc(S(=O)(=O)N2CCC(C(=O)OCC(=O)N3CCC(C)CC3)CC2)cc1C	.	1	887
C=CC[C@]12C=C(OC)C(=O)C=C1O[C@@H](c1ccc3c(c1)OCO3)[C@H]2C	-15	1	199
O=C(CSCc1nc2c(nnn2Cc2ccc(F)cc2)c(=O)[nH]1)Nc1cccc(C(F)(F)F)c1	96*	0	858
O=C(CSCc1ccc(Cl)cc1)Nc1ccccc1O	-9	1	176
O=C(Cn1c(=O)oc2cc(S(=O)(=O)N3CCCCC3)ccc21)N1CCc2ccccc21	.	1	570
CCOc1ccc2nc(NCCCNC(=O)c3cc(OC)c(OC)c(OC)c3)c(C#N)cc2c1	.	1	316
CC(=O)NC(C)c1nc2ccccc2n1CC(=O)NC(C)CCc1ccccc1 (stereo not given)	-9	1	776
O=C(CSc1nccc(=O)[nH]1)N1CCN(c2ccccc2)CC1	92*	1	317
Cc1nnc(N2C(=O)C(O)=C(C(=O)c3ccco3)C2c2ccc(C(C)(C)C)cc2)s1 (stereo not given)	97*	0	475
COc1cccc2sc(Nc3nnc(-c4ccccc4Cl)o3)nc12	86*	9	449
O=C(CN1CCN(S(=O)(=O)c2cc(Cl)ccc2Cl)CC1)Nc1ccc2c(c1)OCCO2	.	-1	296
CC(C)NC(=O)Cc1ccc(Br)cc1	.	3	616
COc1ccc(S(=O)(=O)NCc2cccnc2)cc1NC(=O)c1ccc(Cl)cc1	1	0	162
Nc1nc(-c2c[nH]c3ccccc23)cs1	87*	4	870
O=C(NCc1ccco1)c1cc2c(s1)CSC2	99*	.	304
Clc1ccccc1-c1cc2nc(NCc3ccco3)ccn2n1	.	7	.
COc1ccc2oc(C(=O)N3CCc4ccccc43)c(C)c2c1	-1	-19	289
CC(CC(=O)Nc1ccc(Cl)c(S(=O)(=O)N2CCOCC2)c1)c1ccccc1 (stereo not given)	.	-4	.
Cc1oc(-c2cccc(Cl)c2)nc1CS(=O)(=O)CC(=O)NC1CC1	90*	1	392
CCN(CC)CCCN(C(=O)c1ccc(Br)cc1)c1nc(-c2ccc(OC)cc2)cs1	-12	-8	184
O=C(c1nc(-c2ccccc2)n(-c2ccccc2)n1)N1CCCCCC1	0	-1	601
CCOC(=O)CN1CCc2c(C)nc3c(-c4ccc(OC)c(OC)c4)cnn3c21	84*	2	353
COc1cc(C(=O)NC2CC(C)CC(C)(C)C2)cc(OC)c1OC (stereo not given)	.	1	.
COc1cccc(-c2cc3c(=O)n(-c4ccccc4)c(=S)[nH]c3s2)c1	1	2	44
c1ccc(-n2cnc3cc(NCc4cccs4)ccc32)cc1	97*	-17	640
SMILES	ALR inh	N-glyco inh	T cell HTS
CCC(c1nnnn1C1CCCC1)N1CCN(c2cccc(OC)c2)CC1 (stereo not given)	98*	-1	188
N#Cc1ccccc1COc1cccc2c1CCCC2O (stereo not given)	-14	-1	252
Oc1ccc(-c2nccs2)cc1	.	1	.
O=C(N/N=C/c1ccc(O)cc1)c1cccc(N/N=C/c2ccc(O)cc2)c1	.	-5	115
O=C(c1cccs1)N1CCN=C1SCc1cccnc1	99*	-2	885
CC12CC3CC(C)(C1)CC(C(O)CN1CCOCC1)(C3)C2 (stereo not given)	-5	-1	584
COc1ccc(C)cc1NC(=O)CCN1CCCC1	.	0	874
c1cn2c(NC3CCCCC3)c(-c3ccc(SC4CCCCC4)cc3)nc2cn1	.	-8	304
Cc1ccc2c(c1)c1c(n2CC(O)CN2CCC(C)CC2)CCCC1 (stereo not given)	93*	-4	364
CCn1c(SCC(=O)Nc2cc(OC)ccc2OC)nc2c(c1=O)SCC2	-10	1	371
Cc1cccnc1NC(=O)CSc1ccc2c(c1)OCCO2	.	2	502
CC(=O)c1ccc(Nc2nc(NCCO)nc(OC(C(F)(F)F)C(F)(F)F)n2)cc1	0	4	238
CC(C)c1nnc(NC(=O)c2sc3ccccc3c2Cl)s1	98*	0	299
CCN(CC)c1ccc(NC(=O)c2cnn(CC)c2)cc1	99*	-2	308
Cc1ccc(CN2CCN(/N=C/C(Br)=C\c3ccccc3)CC2)cc1	-2	-4	371
Cc1ccc(-c2sc(C)nc2CC(=O)O)cc1	27	2	243
S=c1[nH]nc(CN2CCCCC2)n1-c1ccc(Cl)cc1	19	2	462
CCn1cc([N+](=O)[O-])c(C(=O)Nc2nc3ccc(OC)cc3s2)n1	3	-2	225
COc1ccc(Nc2nc3ccccc3n2C)cc1	77*	4	424
CCCCCCc1c(C)c2ccc(OCC(=O)N[C@@H](Cc3ccccc3)C(=O)O)cc2oc1=O	97*	2	397
Nc1c2c(nc3ccccc13)CCCC2	-19	0	616
O=C(O)c1ccc(N2C(=O)CC(SC(=Nc3ccccc3)Nc3ccccc3)C2=O)cc1 (stereo not given)	7	1	128
